Compounds with a hit are over-represented: about 2.5% of the library has one in this group of screens.
SENP1 inh: human SENP1 catalytic domain inhibitors, primary screen, biochemical, FRET, uHTS. Sentrin-specific protease 1 (Homo sapiens), Q9P0U3. recombinant SENP1 catalytic domain, CyPet-SUMO1-YPet FRET cleavage. inhibition, % at 10 µM. actives 0.21% (n = 360,000). AID 624204, 2012;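 active means inhibition at least 30% at 10 µM, raw YFP signal under a set limit, fluorescence ratio 0.5 to 1.5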;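 further: 0% = enzyme with DMSO and 100% = no enzyme wells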
Target sequence (Q9P0U3 419-644 limits assumed): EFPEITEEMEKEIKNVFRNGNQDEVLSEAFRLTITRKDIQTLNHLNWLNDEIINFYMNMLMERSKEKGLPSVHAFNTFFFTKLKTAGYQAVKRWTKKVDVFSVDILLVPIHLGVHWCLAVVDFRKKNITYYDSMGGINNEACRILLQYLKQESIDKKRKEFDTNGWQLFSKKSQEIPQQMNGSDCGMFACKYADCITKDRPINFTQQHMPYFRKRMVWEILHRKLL
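Assay system – human recombinant His6-tagged SENP1 catalytic domain enzyme · Input – SENP1 enzyme, 20 pM final · Buffer or medium – Tris pH 8 buffer plus EDTA, NaCl, BME, BSA, NP40, catalase · Schedule – 50 min reaction at room temperature · Technique – FRET read of cyan and yellow fluorescence · Control set – no-enzyme wells low, DMSO-plus-enzyme wells high control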
SENP8 block-1: SENP8 protease inhibitors, primary screen, biochemical, luminescence; inhibition, % at 10 µM; AID 2540, 2010; actives 1.2% (n = 330,000); purified SENP8, Z-RLRGG-aminoluciferin cleavage; in the data active means inhibition above about 50%
Target sequence (Q96LD8 whole entry, looked up): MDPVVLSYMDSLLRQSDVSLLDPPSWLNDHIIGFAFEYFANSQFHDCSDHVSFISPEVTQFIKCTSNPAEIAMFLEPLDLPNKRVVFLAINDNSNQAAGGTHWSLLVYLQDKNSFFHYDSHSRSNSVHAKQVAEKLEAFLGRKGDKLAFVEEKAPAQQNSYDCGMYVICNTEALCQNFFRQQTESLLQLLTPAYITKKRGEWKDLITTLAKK
SENP8 block-2: human SENP8 protease inhibitors, primary screen, biochemical, fluorescence, Nedd8 protein substrate, uHTS; recombinant SENP8; actives 0.64% (n = 360,000); Sentrin-specific protease 8 (Homo sapiens), Q96LD8; inhibition, % at 20 µM; AID 602440, 2012; in the data active means inhibition mostly above about 40%, no sharp cut-off; inactive means mostly below about 27%
SENP6 inh: SENP6 protease inhibitors, primary screen, biochemical, luminescence, uHTS. Sentrin-specific protease 6 (Homo sapiens), Q9GZR1. Recombinant SENP6 catalytic domain, aminoluciferin luminescence. inhibition, % at 10 µM. actives 1.8% (n = 330,000). AID 2599, 2010;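 active means inhibition above about 50% at the single tested dose, limit read from the data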;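 further: plate controls were DMSO wells with enzyme for no effect and DMSO wells lacking enzyme for full effect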
SENP7 inh: SENP7 protease inhibitors, primary screen, biochemical, luminescence, uHTS. recombinant SENP7, Z-RLRGG-aminoluciferin luminescence, 40 min. inhibition, % at 5 µM. AID 434973, 2010. Sentrin-specific protease 7 (Homo sapiens), Q9BQF6. actives 1.5% (n = 330,000);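 active means inhibition above about 50% at the single test dose, limit read from the data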;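 further: plate controls were DMSO with enzyme for no effect and no enzyme buffer wells for full effect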
SENP1 inh conf: human SENP1 catalytic domain inhibitors, confirmation, biochemical, FRET endpoint, single concentration; actives 34% (n = 520); inhibition, % at 10 µM; AID 651678, 2012; shares compounds with SENP1 inh; recombinant SENP1, CyPet-SUMO1-YPet FRET cleavage; in the data active means inhibition mostly above about 35%, no sharp cut-off; inactive means mostly below about 32%;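 further: 0% = enzyme with DMSO and 100% = no enzyme control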
SENP1 kinetic: human SENP1 catalytic domain inhibitors, confirmation, biochemical, kinetic FRET, single concentration; shares compounds with SENP1 inh; recombinant SENP1, CyPet-SUMO1-YPet FRET kinetic cleavage; inhibition, % at 10 µM; actives 26% (n = 520); AID 651690, 2012; in the data active means inhibition mostly above about 32%, no sharp cut-off; inactive means mostly below about 29%;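 further: 0% = DMSO with enzyme and 100% = no enzyme substrate only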
Starred values were filed as active, the others as inactive; · = not tested or not shown.

SMILES	SENP1 inh	SENP8 block-1	SENP8 block-2	SENP6 inh	SENP7 inh	SENP1 inh conf	SENP1 kinetic
COc1ccc2cc(C3=CC(=O)CC(C)(C)C3=O)ccc2c1	32.1*	·	28.3	·	·	-0.9	5.0
N#CC1=C(N2CCCCC2)c2cc3c(n2C1=O)CCCC3	51.1*	1.3	20.1	-6.2	1.5	23.2	11.3
CCc1ccc(CNC(=O)C2CCN(S(=O)(=O)N3CCCCC3)CC2)cc1	0.8	·	22.5	·	·	·	·
CC(C)N(C(=O)CSc1nnc(CSc2ncccn2)n1C)C(C)C	1.5	-1.2	16.5	-2.7	1.9	·	·
CC(/C=N/NC(=O)c1ccc(Br)cc1)=C\c1ccccc1	1.5	4.2	12.6	-51.1	-4.7	·	·
N#CCSc1ccccc1NC(=O)COC(=O)CCNC(=O)c1ccc([N+](=O)[O-])cc1	32.1*	0.9	-0.2	-12.8	2.9	8.4	6.1
COc1ccc(/C=C/C(=O)Nc2ccc(OC)cc2[N+](=O)[O-])cc1	64.1*	-3.7	24.9	-24.6	6.6	35.7	26.6
Cc1ccc(C(=O)CCC(=O)OCC(=O)Nc2ccccc2SCC#N)cc1	45.7*	6.5	-3.8	-0.1	15.9	15.4	15.3
Cc1nc2ccc(S(=O)(=O)N(C)CC(=O)NCc3ccc4c(c3)OCO4)cc2s1	3.0	-4.9	20.8	-3.0	-1.4	·	·
CCN(CC)C(=O)[C@H]1C[C@H](CC(=O)NCCc2ccccn2)C(=O)N2CCc3c([nH]c4cc(CCC(=O)N(C)C)ccc34)[C@]12C	-3.0	·	-9.0	·	5.7	·	·
COc1ccc(C(=O)NC2CCc3ccccc32)cc1OC1CCN(C(C)C)CC1 (stereo not given)	-10.7	-1.3	-1.4	8.8	-2.5	·	·
COc1cc2cc(C)c(SCC(=O)N3CCOCC3)nc2cc1OC	32.5*	-7.7	-16.4	-8.8	-7.1	20.6	16.2
CCOC(=O)c1cnn(C)c1NC(=O)c1ccc([N+](=O)[O-])cc1	3.7	-2.9	2.5	-10.8	2.4	·	·
C/C(=N\NC(=O)c1ccc(O)cc1)c1ccc2c(c1)Nc1ccccc1S2	70.5*	-4.7	1.6	2.2	-7.7	86.4*	56.1*
COc1ccc(-c2c(C(F)(F)F)nn(C)c2NC(C)=O)cc1	-3.1	8.7	-4.1	3.3	0.1	·	·
Cc1ccc(CNC(=O)CCNS(=O)(=O)c2cccc3nsnc23)cc1	2.8	4.9	10.9	-18.3	-8.2	·	·
Cc1ccc(-c2nc3ncccn3c2NC2CCCCC2)o1	63.1*	-3.9	-57.0	0.0	-5.8	54.0*	36.0
Cc1ccc(Cn2cc(CN3CC(N4CCN(C5CCN(C)CC5)CC4)CS3(=O)=O)nn2)cc1 (stereo not given)	-1.0	·	20.6	·	·	·	·
O=C1CC(c2nc3ccccc3[nH]2)CN1c1ccccc1 (stereo not given)	0.9	5.9	13.4	-8.4	-2.0	·	·
S=C(Nc1ccccc1)N1CCc2ccccc21	2.4	-15.2	19.6	-10.6	9.7	·	·
N#C/C(=C\c1ccccc1[N+](=O)[O-])c1nc(C2CC2)cs1	0.7	-6.9	14.2	-7.4	-5.5	·	·
COc1cccc(C(=O)NCC[N+](C)(C)C)c1	1.9	·	4.1	·	·	·	·
CCOC(=O)c1c(NC(=O)c2cc(-c3ccc(O)cc3)on2)sc(C(C)=O)c1C	31.3*	16.1	-132.4	3.7	-9.0	-3.0	-7.7
O=C1CC(c2ccccc2)Cc2nc3nc(C(F)(F)F)nn3cc21 (stereo not given)	62.7*	4.0	9.9	-2.7	4.3	8.7	10.2
Cc1ccc(C(=O)Cc2ccccc2)cc1	0.8	·	11.9	·	·	·	·
